# Experimental data of several laboratories.
# Each line is one published result; the experiments were not run side by side.
# ABL1 phosphorylated: Tyrosine-protein kinase ABL1, phosphorylated (ABL1, Homo sapiens, UniProt P00519)
# ABL1 non-phosphorylated: Tyrosine-protein kinase ABL1, non-phosphorylated (ABL1, Homo sapiens, UniProt P00519)
# ABL1 Y253F: Tyrosine-protein kinase ABL1 (ABL1, Homo sapiens, UniProt P00519, Y253F)
# ABL1 F317L non-phosphorylated: Tyrosine-protein kinase ABL1, non-phosphorylated (ABL1, Homo sapiens, UniProt P00519, F317L)
# ABL1 Q252H non-phosphorylated: Tyrosine-protein kinase ABL1, non-phosphorylated (ABL1, Homo sapiens, UniProt P00519, Q252H)
# ABL1 F317I non-phosphorylated: Tyrosine-protein kinase ABL1, non-phosphorylated (ABL1, Homo sapiens, UniProt P00519, F317I)
# ABL1 M351T: Tyrosine-protein kinase ABL1 (ABL1, Homo sapiens, UniProt P00519, M351T)
# ABL1 E255K phosphorylated: Tyrosine-protein kinase ABL1, phosphorylated (ABL1, Homo sapiens, UniProt P00519, E255K)
# ABL1 T315I non-phosphorylated: Tyrosine-protein kinase ABL1, non-phosphorylated (ABL1, Homo sapiens, UniProt P00519, T315I)
# ABL1 H396P phosphorylated: Tyrosine-protein kinase ABL1, phosphorylated (ABL1, Homo sapiens, UniProt P00519, H396P)
# ABL1 H396P non-phosphorylated: Tyrosine-protein kinase ABL1, non-phosphorylated (ABL1, Homo sapiens, UniProt P00519, H396P)
Structure (SMILES),target,test,setting,remaining binding [%]
CC1CCCN1c1nccc(-c2cnn3ncccc23)n1 (centres unmarked),ABL1 phosphorylated,binding,1 µM,96
Cc1cnc(Nc2ccc(C(=O)N3CCC(N4CCCC4)CC3)cc2)nc1-c1cc2ccccc2s1,ABL1 non-phosphorylated,"binding, competition with immobilised ligand",1 µM,2.7
COC(=O)Nc1nc2ccc(C(=O)c3ccccc3)cc2[nH]1,ABL1 phosphorylated,"cell-free assay, competition with immobilised ligand",10 µM,0.9
N[C@@H]1CCN(c2nccc(-c3cnn4ncccc34)n2)C1,ABL1 Y253F,binding,1 µM,62
C[C@@H]1CN(c2cc(-c3n[nH]c4ccc(OC5(C)CC5)cc34)ncn2)C[C@H](C)O1,ABL1 phosphorylated,"cell-free assay, competition with immobilised ligand",0.1 µM,67
O=C(c1ccc(Nc2ncc(Cl)c(-c3ccc(Cl)s3)n2)cc1)N1CCC(N2CCCC2)CC1,ABL1 F317L non-phosphorylated,"binding, competition with immobilised ligand",1 µM,65
Nc1ncc2c(n1)-c1c([nH]c3ccc(C#CC4CC4)cc13)CCCC2,ABL1 Q252H non-phosphorylated,"binding, competition with immobilised ligand",1 µM,93
N#Cc1ccccc1CSc1nnc2c(n1)[nH]c1ccccc12,ABL1 non-phosphorylated,"binding, competition with immobilised ligand",10 µM,86
CC1=C(C#N)C(c2ccc3c(c2)c(NC(=O)c2ccccc2C)nn3C)C(C#N)=C(C)N1,ABL1 F317I non-phosphorylated,"binding, competition with immobilised ligand",1 µM,100
c1cnn2ncc(-c3ccnc(N4CCC45COC5)n3)c2c1,ABL1 M351T,binding,1 µM,48
O=C(NCC1CCOCC1)c1n[nH]cc1NC(=O)c1c(F)cccc1F,ABL1 E255K phosphorylated,"binding, competition with immobilised ligand",1 µM,88
CC(C)(C)c1ccc(-c2nc(CBr)nn2-c2cccc(O)c2)cc1,"Tyrosine-protein kinase ABL1, phosphorylated (ABL1, Homo sapiens, UniProt P00519, T315I)","cell-free assay, competition with immobilised ligand",10 µM,82
CCN1CCN(Cc2ccc(C(=O)Nc3ccc(C)c(Oc4ccc5c(c4)CC(=O)N5)c3)cc2C(F)(F)F)CC1,ABL1 T315I non-phosphorylated,"binding, competition with immobilised ligand",1 µM,16
COc1cnc(Nc2cccc(S(N)(=O)=O)c2)nc1N1CCN(c2ccccc2)CC1,"Tyrosine-protein kinase ABL1, phosphorylated (ABL1, Homo sapiens, UniProt P00519, M351T)","binding, competition with immobilised ligand",1 µM,98
CN(C)c1ncnc(-c2ccc3nc(Nc4cc(CN5CCN(C(=O)CC(F)(F)F)CC5)ccn4)[nH]c3c2)c1Cl,ABL1 E255K phosphorylated,"binding, competition with immobilised ligand",1 µM,49
C=CC(=O)N1CCC(C(=O)NCC(=O)N2CCN(c3nc(-c4cnc(N)nc4C(F)F)nc(N4CCOCC4)n3)CC2)CC1,ABL1 H396P phosphorylated,"binding, competition with immobilised ligand",1 µM,83
CS(=O)(=O)N1CCCC(NC(=O)[C@H](CCC2CCCCC2)NC(=O)c2ccc(CNC(=O)c3cnc4ccccn34)cc2)C1 (some centres unmarked),"Tyrosine-protein kinase ABL1, phosphorylated (ABL1, Homo sapiens, UniProt P00519, Y253F)","cell-free assay, competition with immobilised ligand",0.1 µM,76
Cc1cnn2ncc(-c3ccnc(N(C)C)n3)c2c1,ABL1 M351T,binding,1 µM,91
CCCCN(CCCC)C(=O)CN1C[C@H](c2cc(OC)c3c(c2)OCO3)[C@@H](C(=O)O)[C@@H]1CC(C)(C)CCC,ABL1 F317I non-phosphorylated,"binding, competition with immobilised ligand",1 µM,98.5
C[C@@H]1CCN(c2nccc(-c3cnn4ncccc34)n2)C1,ABL1 non-phosphorylated,binding,1 µM,81
COc1ncc2cc3ccccc3nc2c1C#N,ABL1 phosphorylated,"cell-free assay, competition with immobilised ligand",5 µM,93
CN1CCN(c2ccc(Nc3nccc(-c4ccccc4)n3)cc2C(F)(F)F)CC1,ABL1 Y253F,binding,10 µM,16
O=C(NCCCN1CCOCC1)c1ccc(Nc2nccc(-c3cc4ccccc4s3)n2)cc1,ABL1 Q252H non-phosphorylated,"binding, competition with immobilised ligand",1 µM,34
CC(C)(O)c1cncc(-c2nc3ccc(F)cc3n2C2CC2)c1,ABL1 H396P non-phosphorylated,"cell-free assay, competition with immobilised ligand",1 µM,85
CN(C)c1nccc(-c2cnc3ncccn23)n1,"Tyrosine-protein kinase ABL1 (ABL1, Homo sapiens, UniProt P00519, Q252H)",binding,1 µM,72
O=C(NCCCN1CCOCC1)c1ccc(Nc2ncc(Cl)c(-c3ccc(Cl)s3)n2)cc1,ABL1 Q252H non-phosphorylated,"binding, competition with immobilised ligand",1 µM,11
CNC(=O)[C@@H]1CC[C@@H](n2c(-c3ccc4cnccc4c3)nc3ccc(C(=O)NCc4cccc(C(N)=O)c4)cc32)C1,ABL1 non-phosphorylated,"binding, competition with immobilised ligand",1 µM,69
C[C@@H](c1ccc(-n2cnc3c(N)ncnc32)cc1)N1CCc2nn(C)c(Cc3ccccc3)c2C1=O,"Tyrosine-protein kinase ABL1, phosphorylated (ABL1, Homo sapiens, UniProt P00519, Q252H)","binding, competition with immobilised ligand",0.1 µM,72
CN1CCN(c2cnc3c(C4CCN(C(=O)c5ccc(OC(F)(F)F)cc5N)CC4)ncnc3c2)CC1,ABL1 non-phosphorylated,"cell-free assay, competition with immobilised ligand",1 µM,91
CN(C)c1nccc(-c2cnn3ncccc23)n1,"Tyrosine-protein kinase ABL1 (ABL1, Homo sapiens, UniProt P00519, H396P)",binding,1 µM,89
COc1cnc(Nc2cccc(S(N)(=O)=O)c2)nc1N1CCN(c2ccccc2)C(=O)C1,ABL1 Q252H non-phosphorylated,"binding, competition with immobilised ligand",1 µM,95
O=C(c1ccc(Nc2nccc(-c3cc4ccccc4s3)n2)cc1)N1CCC(N2CCCC2)CC1,ABL1 H396P non-phosphorylated,"binding, competition with immobilised ligand",1 µM,3.1
Cc1noc([C@H]2C[C@@H](c3ccc(C(F)(F)F)cc3)CN(C(=O)N3CCS(=O)(=O)C3)C2)n1,ABL1 T315I non-phosphorylated,"cell-free assay, competition with immobilised ligand",1 µM,100
O=C(Nc1c[nH]nc1C(=O)NC1CCNCC1)c1cc(F)cc(F)c1,ABL1 F317L non-phosphorylated,"binding, competition with immobilised ligand",1 µM,100
F[C@@H]1CCN(c2nccc(-c3cnn4ncccc34)n2)C1,ABL1 phosphorylated,binding,1 µM,79
CN1CCN(c2ccc(Nc3nccc(-c4cccc([N+](=O)[O-])c4)n3)cc2C(F)(F)F)CC1,ABL1 M351T,binding,10 µM,2.7
O=C(c1ccc(Nc2ncc(Cl)c(-c3cc4ccccc4s3)n2)cc1)N1CCC(N2CCCC2)CC1,ABL1 H396P phosphorylated,"binding, competition with immobilised ligand",1 µM,13
c1cncc(-c2cccc(Nc3nccc(NC4CCCCC4)n3)c2)c1,ABL1 F317I non-phosphorylated,"binding, competition with immobilised ligand",10 µM,100
